In publication PMC3240942 (Molecular cell, 2011):
Where no end group is shown, it is not given here.

What was measured:
Sirt1 [1] = target: T1, Sirt1 (Mus musculus, UniProt Q923E4); experiment: Sirt1 deacetylase activity against Ac-p53, peptide added in trans; assay type: biochemical; settings: Figure S2G
T1 sequence (Q923E4 1-737): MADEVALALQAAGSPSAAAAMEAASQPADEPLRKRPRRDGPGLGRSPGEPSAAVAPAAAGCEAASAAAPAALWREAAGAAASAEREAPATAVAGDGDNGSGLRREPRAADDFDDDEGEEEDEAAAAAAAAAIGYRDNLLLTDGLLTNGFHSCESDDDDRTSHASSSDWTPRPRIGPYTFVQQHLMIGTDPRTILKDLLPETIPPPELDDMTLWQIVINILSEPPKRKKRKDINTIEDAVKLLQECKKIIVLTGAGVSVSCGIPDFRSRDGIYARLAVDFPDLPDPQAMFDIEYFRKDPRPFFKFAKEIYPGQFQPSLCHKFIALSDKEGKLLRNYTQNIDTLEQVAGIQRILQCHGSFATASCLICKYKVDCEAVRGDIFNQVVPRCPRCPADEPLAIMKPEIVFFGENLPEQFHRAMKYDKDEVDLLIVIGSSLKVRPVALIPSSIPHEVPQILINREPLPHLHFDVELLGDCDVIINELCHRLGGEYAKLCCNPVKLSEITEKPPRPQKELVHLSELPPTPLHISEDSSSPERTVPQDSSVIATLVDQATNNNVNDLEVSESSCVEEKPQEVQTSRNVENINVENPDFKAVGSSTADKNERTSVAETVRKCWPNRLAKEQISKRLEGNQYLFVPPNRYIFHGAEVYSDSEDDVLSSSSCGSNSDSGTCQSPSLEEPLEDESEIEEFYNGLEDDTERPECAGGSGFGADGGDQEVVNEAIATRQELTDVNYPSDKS

Sirt6 = experiment: Fluorometric Sirt6 deacetylase assay; assay type: biochemical; settings: 150 μM peptide, CycLex SIRT6 fluorometric kit; N=4
Procedure, shortened: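 His-tagged Sirt6 was assayed with the CycLex SIRT6 fluorometric kit. Kit buffer was replaced by 50 mM HEPES pH 7.0, 1 mM DTT, 10 mM MgCl2, 200 mM NaCl plus protease/phosphatase inhibitors. WT or GPDR-mutant ESA peptide (150 μM) or no peptide was present. N=4; mean ± s.e.m.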

Sirt1 [2] = target: T1, Sirt1; experiment: Lineweaver-Burk kinetics of Sirt1; assay type: biochemical; settings: against both Ac-H4 and NAD+; Lineweaver-Burk plot
Procedure, shortened: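 His-Sirt1 (2 μg) was pre-incubated 5 min at room temperature in HEPES pH 7.0 buffer with mutant ESA peptide at 0, 60, 120 or 240 μM. Ac-K16 H4 fluorogenic dipeptide was varied at 500 μM NAD+, or NAD+ was varied at 100 μM substrate. Reactions ran 25 min at 37 °C and were stopped with nicotinamide developer; ex 355/em 460 nm, no-NAD+ blank subtracted. Triplicates. Kis/Kii came from a double-reciprocal noncompetitive model fit, Km from the same analysis, kcat from a Michaelis–Menten fit.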

deacetylase core [3] = experiment: Pull-down of deacetylase core with immobilized GPDR-ESA peptide; assay type: binding, mouse; settings: streptavidin pull-down, Figure S2E top
Procedure, shortened: (§1)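 Biotinylated peptide (mutant ESA or acetyl-H4) was bound to streptavidin agarose for 1 h at room temperature, washed, and held in PBS/1% Triton X-100. Beads (30 μl) took 2 μg GST-fused or His-tagged protein for 2 h at room temperature. Beads were washed with PBS/1% Triton/200 mM NaCl and eluted in β-ME SDS buffer at 95 °C for 10 min. Blots ran on 4–12% SDS-PAGE; biotin-only beads were the control.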

[4] = test system: ESA-deacetylase core interaction; experiment: Competition of the ESA-deacetylase core interaction; assay type: binding, mouse; settings: competing GPDR-ESA peptide (Figure S2E) or 2 μg GST-LZ (N=5)
Procedure, shortened: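 Biotinylated ESA peptide (100 μl at 300 nmole/ml) bound to 1 ml streptavidin agarose for 1 hr at room temperature, washed with PBS, and resuspended in PBS/1% Triton X-100 with protease inhibitors. 30 μl beads incubated 2 hrs at room temperature with deacetylase core and competitor. Biotin-only beads as negative control. Bound core quantified by immunoblot, N=5, mean ± s.e.m.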

[5] = test system: Lys 382 acetylated-p53 (Ac-p53); experiment: Deacetylation of Lys 382 acetylated-p53 by recombinant WT/mutant Sirt1; assay type: biochemical, mouse Sirt1; settings: recombinant Sirt1 2 μg, acetylated GST-p53 0.2 μg, 0.5 mM NAD+, pH 7.0, 37 °C; immunoblot
Procedure, shortened: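 Recombinant His-tagged WT or C-terminally truncated/point-mutant mouse Sirt1 (2 μg) incubated with acetylated GST-p53 (0.2 μg) and 0.5 mM NAD+ in 50 mM HEPES pH 7.0, 1 mM DTT, 10 mM MgCl2, 200 mM NaCl plus protease/phosphatase inhibitors. Reactions ran at 37 °C for indicated times and were stopped with SDS sample buffer. Read-out: immunoblot with acetyl-K382 p53 antibody; loading checked by Coomassie, Ponceau S or Western blot.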

[3H]Ac-histone H4 = [3H]Ac-histone H4 deacetylation, O-[3H]acetyl-ADP-ribose scintillation counting; assay type: biochemical; settings: [3H]Ac-histone H4 substrate; N=4; "almost"
Procedure, shortened: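 WT or mutant recombinant Sirt1 (including ΔESA, G644P, D650R, G644P/D650R) was reacted with [3H]acetyl-histone H4. Activity was quantified by scintillation counting of released O-[3H]acetyl-ADP-ribose. N=4; mean ± s.e.m.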

Sirt1 [6] = target: T1, Sirt1; experiment: Sirt1 deacetylase activity in presence of GST-LZ; assay type: biochemical; settings: compared to GST alone, Figure S3B
deacetylase core [7] = experiment: GST pull-down of deacetylase core with GST-LZ or GST-ESA; assay type: binding, mouse; settings: GST pull-down, GST-LZ vs GST-ESA
Procedure, shortened: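 His-tagged deacetylase core (a.a. 184-510) incubated with GST, GST-ESA or GST-LZ (DBC1 LZ, a.a. 243-264), 2 μg of each. Unbound protein washed off on micro-spin columns with PBS/1% Triton X-100/200 mM NaCl. Elution in SDS buffer with β-ME at 95 °C for 10 min; 4–12% gradient SDS-PAGE and Western blot for bound core and GST fusions.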

native Ac-histone H3 = experiment: Deacetylation of native Ac-histone H3 by recombinant Sirt1; assay type: biochemical
p53 = experiment: Deacetylation of p53 in transfected H1299 cells; assay type: cell-based; settings: co-transfected with p53
Procedure, shortened: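 H1299 cells were transiently co-transfected with a p53 vector and a WT or ΔESA Sirt1 vector; empty vector was the negative control. Acetylated p53 was detected by immunoblot with an acetyl-K382-specific antibody.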

[8] = test system: p53 target genes p21, PUMA and Bim; experiment: Expression of p53 target genes in H1299 cells; assay type: cell-based; settings: co-expressed p53
Procedure, shortened: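 H1299 cells transiently co-transfected with a p53 expression vector and a WT or ΔESA Sirt1 expression vector; empty vector as control. Levels of the p53-activated genes p21, PUMA and Bim were then visualized.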

Flag-p65 (NF-κB) = experiment: Co-immunoprecipitation of Sirt1 with Flag-p65 in Hela cells; assay type: cell-based; settings: V5-tagged Sirt1
Procedure, shortened: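 Transient co-transfection of HeLa cells with Flag-NF-κB p65 plus V5-tagged full-length or ΔESA Sirt1. p65 was pulled down with anti-Flag, and bound Sirt1 was detected by anti-V5 immunoblot alongside input levels.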

GST-Ac-p53 = experiment: Pull-down of Sirt1 / core fragments with GST-Ac-p53; assay type: binding; settings: in vitro pull-down
Procedure, shortened: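 In vitro pull-downs with GST-Ac-p53 or GST alone as negative control. Recombinant Flag-tagged full-length or ΔESA (a.a. 631-655 deleted) Sirt1 pulled down with anti-Flag, bound GST-Ac-p53 detected by GST immunoblot, and Sirt1 shown by Coomassie. Alternatively, core (a.a. 184-510) or Core-ESA with GST-Ac-p53 (2 μg each) in GST pull-down, bound core detected by Sirt1 immunoblot.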

Ac-H3 = experiment: Interaction of Sirt1 with Ac-H3 purified from Hela cells; assay type: binding; settings: Figure S3A
Ac-H4 = experiment: Interaction of Sirt1 with Ac-H4 purified from Hela cells; assay type: binding; settings: Figure S3A
[9] = Pull-down of GST fusion proteins with immobilized GPDR-ESA peptide; assay type: binding; settings: Figure S2F
Procedure, shortened: as §1

[10] = target: T2, Sirt1 deacetylase core (Core, a.a. 184-510) (mouse, UniProt Q923E4 184-510); experiment: pull-down
T2 sequence (looked up): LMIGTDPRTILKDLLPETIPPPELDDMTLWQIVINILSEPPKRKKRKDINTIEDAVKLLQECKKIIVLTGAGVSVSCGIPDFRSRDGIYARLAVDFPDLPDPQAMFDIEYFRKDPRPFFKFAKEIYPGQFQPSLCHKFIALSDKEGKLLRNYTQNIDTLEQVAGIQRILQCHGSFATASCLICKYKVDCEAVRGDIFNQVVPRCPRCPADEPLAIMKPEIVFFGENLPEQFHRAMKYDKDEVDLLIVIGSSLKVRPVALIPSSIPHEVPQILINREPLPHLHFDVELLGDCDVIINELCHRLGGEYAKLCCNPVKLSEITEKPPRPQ

## GPDR-ESA peptide: ESA peptide containing a mutation of two residues, G644P and D650R (GPDR) (QYLFVPPNRYIFHPAEVYSRSEDDV; also: biotinylated, position not given here)
Sirt1 [1]
  inhibition of Sirt1 activity against Ac-p53: also inhibited Sirt1 activity against Ac-p53
Sirt6
  effect on Sirt6 activity: had no effect on Sirt6 activity
Sirt1 [2]
  mode of inhibition: noncompetitive inhibitor
Deacetylase core [3]
  binding to deacetylase core: also bound to the deacetylase core
[4]
  inhibition of ESA-deacetylase core interaction: ESA-deacetylase core interaction was inhibited

## GPDR: Sirt1 with a double mutation G644P and D650R
[5]
  deacetylase activity against Ac-p53: very little deacetylase activity
[3H]Ac-histone H4
  fold reduction of Sirt1 activity: ~10 fold

## GST-LZ: LZ domain of DBC1 (a.a. 243-264) fused to GST (LQRRYRSLLVPSDFLSVHLSWL; also: fused to GST, end not given here)
[4]
  inhibition of ESA-deacetylase core interaction: prevented the ESA-deacetylase core interaction
Sirt1 [6]
  reduction of Sirt1 deacetylase activity: significantly reduced Sirt1 deacetylase activity
Deacetylase core [7]
  relative strength of interaction with deacetylase core: stronger than the ESA-deacetylase core interaction

B1: ΔESA Sirt1: Sirt1 with the 25 a.a. ESA region (a.a. 631-655) deleted (protein)
chain: MADEVALALQAAGSPSAAAAMEAASQPADEPLRKRPRRDGPGLGRSPGEPSAAVAPAAAGCEAASAAAPAALWREAAGAAASAEREAPATAVAGDGDNGSGLRREPRAADDFDDDEGEEEDEAAAAAAAAAIGYRDNLLLTDGLLTNGFHSCESDDDDRTSHASSSDWTPRPRIGPYTFVQQHLMIGTDPRTILKDLLPETIPPPELDDMTLWQIVINILSEPPKRKKRKDINTIEDAVKLLQECKKIIVLTGAGVSVSCGIPDFRSRDGIYARLAVDFPDLPDPQAMFDIEYFRKDPRPFFKFAKEIYPGQFQPSLCHKFIALSDKEGKLLRNYTQNIDTLEQVAGIQRILQCHGSFATASCLICKYKVDCEAVRGDIFNQVVPRCPRCPADEPLAIMKPEIVFFGENLPEQFHRAMKYDKDEVDLLIVIGSSLKVRPVALIPSSIPHEVPQILINREPLPHLHFDVELLGDCDVIINELCHRLGGEYAKLCCNPVKLSEITEKPPRPQKELVHLSELPPTPLHISEDSSSPERTVPQDSSVIATLVDQATNNNVNDLEVSESSCVEEKPQEVQTSRNVENINVENPDFKAVGSSTADKNERTSVAETVRKCWPNRLAKEQISKRLEGNLSSSSCGSNSDSGTCQSPSLEEPLEDESEIEEFYNGLEDDTERPECAGGSGFGADGGDQEVVNEAIATRQELTDVNYPSDKS
modifications: left off: V5, end not stated, kept
[5]
  deacetylase activity against Ac-p53: did not have any deacetylase activity
Native Ac-histone H3
  deacetylase activity against native Ac-histone H3: did not have any deacetylase activity
p53
  deacetylation of p53 in vivo: WT Sirt1, but not ΔESA Sirt1, was able to deacetylate p53
[8]
  suppression of p53 target gene expression: failed to suppress the expression of p53 target genes
Flag-p65 (NF-κB)
  co-immunoprecipitation with Flag-p65: did so very poorly
GST-Ac-p53
  binding to GST-Ac-p53: bound poorly to GST-Ac-p53 compared to full-length Sirt1
Ac-H3
  interaction with Ac-H3: significantly weakened the interaction
Ac-H4
  interaction with Ac-H4: significantly weakened the interaction

B2: GST-Sirtuin domain: GST fused to Sirtuin domain (a.a. 236-490) (protein)
chain: EDAVKLLQECKKIIVLTGAGVSVSCGIPDFRSRDGIYARLAVDFPDLPDPQAMFDIEYFRKDPRPFFKFAKEIYPGQFQPSLCHKFIALSDKEGKLLRNYTQNIDTLEQVAGIQRILQCHGSFATASCLICKYKVDCEAVRGDIFNQVVPRCPRCPADEPLAIMKPEIVFFGENLPEQFHRAMKYDKDEVDLLIVIGSSLKVRPVALIPSSIPHEVPQILINREPLPHLHFDVELLGDCDVIINELCHRLGGEYA
modifications: left off: GST, end not stated, kept
[9]
  binding to immobilized GPDR-ESA peptide: bound to the GPDR-ESA peptide

## QYLFVPPNRYIFHGAEVYSDSEDDV (domain or fragment, mouse, UniProt Q923E4 631-655, looked up) [GST-ESA (ESA fused to GST)]
[10]
  binding result: binds
